From paper PMC3621463 (Nature Communications, 2012)

Tests used:
U2OS cells = experiment: Flow cytometry, early apoptosis, adriamycin; type: cell-based; details: adriamycin 1 μg ml−1, one day; control cells (control siRNA); n=4
In short: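 U2OS cells were transfected with PIMT or control siRNA. After 2 days they were treated with adriamycin, and apoptotic cells were scored by flow cytometry one day later. At least 10,000 cells were analysed per treatment. Significance was tested by Student's t-test.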

PIMT = experiment: In vitro methylation assay with recombinant GST-PIMT; type: biochemical; details: GST-p53 1–82 methylated by GST-PIMT or His-PIMT, followed by NaOH; fluorography
p53 = p53 protein level, immunoblot; type: cell-based; details: U2OS cells, PIMT siRNA/shRNA or ectopic PIMT expression
p53 ubiquitination = experiment: p53 ubiquitination; type: cell-based; details: U2OS or H1299 cells, MG132 40 μM
[1] = tested on: p21 or Bax promoter luciferase; experiment: Luciferase assay, p53-dependent transcription; type: cell-based; details: H1299 cells, p21-luc or Bax-luc; n=4
p53-HDM2 interaction = experiment: p53-HDM2 co-immunoprecipitation; type: cell-based; details: U2OS cells (PIMT siRNA) or H1299 cells (HA-p53, Flag-PIMT)
In short: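 Supernatants were incubated overnight at 4 °C with FLAG-, HA- or p53-antibody agarose and washed twice. Eluates were boiled 5 min, run on 4–12% Bis–Tris gels and immunoblotted with HRP-conjugated primary antibodies using chemiluminescence.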

## COc1cccc2c1C(=O)c1c(O)c3c(c(O)c1C2=O)C[C@@](O)(C(=O)CO)C[C@@H]3O[C@H]1C[C@H](N)[C@H](O)[C@H](C)O1 [adriamycin]
U2OS cells
  early apoptosis: 19.5%

## p53 (amino acids 1–82): N terminus of p53 (amino acids 1–82)
PIMT
  methylation after alkaline treatment: removed upon alkaline treatment

## protein L-isoaspartyl methyltransferase [PIMT]
p53
  p53 protein level: decreased the p53 protein levels in a dose-dependent manner
p53 ubiquitination
  ubiquitination of p53: increased p53 ubiquitination
[1]
  p53-dependent transcription: inhibited the p53-dependent transcription of both reporter genes
p53-HDM2 interaction
  p53-HDM2 interaction: enhanced
